# Compound activity deposited in PubChem by several laboratories.
# Hits are enriched below; roughly 4.5% of the tested compounds scored in any of these assays.
# PERK inh = inhibitors of human PERK kinase. CHO PERK-DD fusion, SEAP luminescence translation reporter. AID 1416. inhibition, % at 5.6 µM. Q9NZJ5. 220,000 tested, 0.17% active;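 active means inhibition above the mean inhibition of all tested compounds plus 3 SD, set separately per screening campaign, cut at about 2.9% in these data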;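 further: PERK kinase domain activated by AP20187 dimerizer at 100 nM; 0% = DMSO with dimerizer and 100% = rapamycin at 8.4 µM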
# Target sequence (Q9NZJ5 whole entry, looked up, the tested form may be a part): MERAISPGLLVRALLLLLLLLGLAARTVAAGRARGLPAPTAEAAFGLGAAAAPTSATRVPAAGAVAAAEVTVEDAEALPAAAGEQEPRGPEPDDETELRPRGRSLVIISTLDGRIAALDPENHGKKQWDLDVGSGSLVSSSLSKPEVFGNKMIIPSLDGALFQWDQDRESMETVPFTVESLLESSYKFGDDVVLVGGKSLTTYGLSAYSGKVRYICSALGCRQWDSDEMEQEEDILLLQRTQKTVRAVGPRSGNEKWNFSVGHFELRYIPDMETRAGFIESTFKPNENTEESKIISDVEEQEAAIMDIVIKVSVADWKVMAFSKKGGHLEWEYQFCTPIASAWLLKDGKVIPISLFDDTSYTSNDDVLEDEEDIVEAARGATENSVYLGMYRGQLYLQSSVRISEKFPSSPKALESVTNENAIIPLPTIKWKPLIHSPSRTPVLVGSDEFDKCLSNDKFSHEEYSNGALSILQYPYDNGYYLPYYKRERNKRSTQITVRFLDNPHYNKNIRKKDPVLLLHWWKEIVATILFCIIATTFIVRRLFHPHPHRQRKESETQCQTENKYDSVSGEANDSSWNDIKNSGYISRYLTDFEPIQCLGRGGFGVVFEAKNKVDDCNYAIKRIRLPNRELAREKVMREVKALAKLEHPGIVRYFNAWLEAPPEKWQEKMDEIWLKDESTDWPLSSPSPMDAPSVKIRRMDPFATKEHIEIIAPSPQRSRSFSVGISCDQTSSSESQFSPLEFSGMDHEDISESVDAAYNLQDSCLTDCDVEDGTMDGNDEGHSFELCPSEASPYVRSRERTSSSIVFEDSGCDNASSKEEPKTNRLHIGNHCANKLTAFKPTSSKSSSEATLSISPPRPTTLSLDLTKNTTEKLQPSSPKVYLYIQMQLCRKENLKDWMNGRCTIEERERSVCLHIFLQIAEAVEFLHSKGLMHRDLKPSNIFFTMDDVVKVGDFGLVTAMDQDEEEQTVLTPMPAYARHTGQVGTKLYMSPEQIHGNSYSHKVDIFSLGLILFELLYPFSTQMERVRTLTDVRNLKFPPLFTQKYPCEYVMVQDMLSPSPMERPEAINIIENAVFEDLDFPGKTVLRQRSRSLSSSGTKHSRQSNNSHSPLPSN
# Mdm2 ligase inh = Mdm2 E3 ligase (human) inhibition; cell-based MDM2 ubiquitination luciferase reporter, 2 h; 0 = plate control, 100 = twice control, blank-subtracted; Q00987; 210,000 tested, 0.11% active; signal enhancement, % at 5 µM;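 active means signal enhancement of 30% or more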;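 further: luminescence tracks abundance of the self-degrading MDM2-luciferase fusion protein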
#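 system = mammalian cells stably expressing self-ubiquitinating, self-degrading MDM2 E3–luciferase fusion | quantity = 2000 cells per well seeded | incubation = 4 h cell settling then 2 h compound exposure, 37 °C | signal = SteadyLite luminescence, 15 min reagent step | benchmarks = plate control and blank wells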
# STAT1 act = activators of IFN-gamma induced STAT1 signaling. AID 932. NIH 3T3 STAT1-luciferase reporter, luminescence; 100% = IFN-gamma alone, no compound. activation (% of control), % at 5.5 µM. 200,000 tested, 2.6% active;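 active means activation above the screen-wide mean activation plus 3 SD, cut at about 130% in these data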;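 further: raw ratio to IFN-gamma control signal so 100% means no change and 0% no light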
# APP 5'UTR act = activates APP 5'UTR luciferase reporter; AID 1276; SH-SY5Y APP 5'UTR luciferase reporter, luminescence; zero percent = DMSO vehicle wells; activation, % at 2 µM; 190,000 tested, 1% active;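 active means activation above a set limit, based on mean plus 3 SD of controls, cut at about 140% in these data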
# NF-kB neuron act = NF-kB expression increase, human neuronal cells. AID 1239. fold change at 12.5 µM. 190,000 tested, 1.6% active. NF-kB reporter expression; stronger effect = higher value; in the data active means fold change above about 3.3
# AHR activator = activates the human aryl hydrocarbon receptor; P35869; AHR-responsive luciferase reporter cells, luminescence; activation, % at 5 µM; 320,000 tested, 2.5% active; in the data active means activation above about 47%;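 further: 0% = vehicle wells and 100% = reference agonist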
# * = called active by the depositor; / = no result given.
SMILES,PERK inh,Mdm2 ligase inh,STAT1 act,APP 5'UTR act,NF-kB neuron act,AHR activator
S=c1[nH]nc(-c2ccc(Cl)cc2)n1/N=C/c1cccs1,2,-8,/,/,/,75*
Cc1ccc(NC(=O)CCNC(=O)c2ccco2)cc1F,0,5,97,3,1.1,2
CCOC(=O)C1=C(C)NC(C)=C(C(=O)OCC)C1c1ccccc1/C=C/C(=O)OC(C)(C)C,/,/,/,/,/,16
Cc1ccc2nc(-c3ccc(NC(=O)CN4CCN(C(=O)c5ccco5)CC4)cc3)sc2c1,-2,5,128,149*,4.4*,1
CC(C)n1c(/C=C/c2ccccc2)nc2ccccc21,1,-6,113,51,1.4,57*
Cc1ccc2nc(NC(=O)COC(=O)c3ccccn3)sc2c1,0,-4,128,114,1.8,17
O=C(NN=C1C2CC3CC1CC(Cl)(C3)C2)c1ccccn1,0,-12,121,159*,1.6,7
COc1ccc(-n2ncc3c(N4CCC(C(N)=O)CC4)ncnc32)cc1,2,-5,132*,102,3.8*,6
COc1cc(OC)c(/C=C2\C(=O)Nc3ccccc32)c(OC)c1,/,/,/,/,/,79*
COc1ccccc1N1CCN(/N=C/C=C\c2ccccc2[N+](=O)[O-])CC1,0,-13,97,10,1.2,0
Nc1c(Cl)ncnc1N/N=C/c1ccnc2ccccc12,0,-5,110,24,1.1,7
CCCCCCSc1cc(-c2nc3cc(C)ccn3c2NC2CCCCC2)ccc1OC,/,/,/,/,/,6
O=C(CC(=O)NCc1ccccc1)NCc1ccccc1,/,/,/,/,/,-2
COc1ccccc1NC(=O)c1csc2c1CCCC2,0,-18,100,16,1.3,69*
O=C(NC1(Cc2ccccc2)CCN(CCc2cccs2)C1=O)c1ccccc1 (stereo unspecified),/,/,/,/,/,1
O=C(CN1C(=O)NC2(CCCCCC2)C1=O)NCc1ccc(Cl)cc1,/,/,/,/,/,1
O=C(Nc1cc2c(oc1=O)CCCC2=O)c1ccccc1,1,-6,127,14,1.1,62*
O=C(COc1ccccc1)N/N=C/c1ccc([N+](=O)[O-])o1,1,-15,107,0,0.79,1
[O-]/C(=C(\C(=S)Nc1ccc(SC(F)F)cc1)[n+]1ccccc1)c1ccc(Cl)cc1Cl,0,-31,98,3,4.7*,7
Nc1c(-c2ccccc2)cnn1-c1cccc(C(F)(F)F)c1,1,-1,143*,95,2.8,-1
C=C[C@@H]1c2cc(C)ccc2N(S(=O)(=O)c2ccc(C)cc2)[C@H](c2ccccc2)C1(C#N)S(=O)(=O)c1ccccc1 (stereo partly specified),/,/,/,/,/,3
CCCS(=O)(=O)n1nc(-c2ccc(OC)cc2OC)cc1N,1,-9,108,18,1.1,62*
Cc1cc(=O)n2[nH]c(N3C(=O)CCC3=O)nc2n1,1,30*,104,16,1.3,5
COC(=O)[C@]1(C)N[C@H](CN(C)C(=O)Nc2ccccc2)[C@@H]2C(=O)N(Cc3ccccc3)C(=O)[C@@H]21,/,/,/,/,/,-1
CCCNC(=O)C1CC(c2ccccc2C(F)(F)F)=NO1 (stereo unspecified),/,/,/,/,/,-4
SMILES,PERK inh,Mdm2 ligase inh,STAT1 act,APP 5'UTR act,NF-kB neuron act,AHR activator
COc1ccc(NC(=O)c2cccs2)cc1NC(=O)c1ccco1,-1,-8,107,-3,0.87,11
O=CN1CCN(S(=O)(=O)c2ccc(S(=O)(=O)NC3CCCCC3)cc2)CC1,/,/,/,/,/,2
N#Cc1ccccc1NC(=O)c1ccccc1OCC(=O)Nc1ccc2c(c1)oc1ccccc12,1,/,93,6,/,10
Nc1c(Cl)cc(C2=NCCn3c2c2ccc([N+](=O)[O-])cc2[n+]3[O-])cc1Cl,/,/,/,/,/,73*
Cc1cccc(NC(=O)c2ccc(NCC3CCCO3)c([N+](=O)[O-])c2)c1 (stereo unspecified),-1,-2,91,42,1.4,-3
Cc1ccc(C#N)c(SCc2cccc(Br)c2)n1,/,/,/,/,/,-1
CC(=O)c1c(C)[nH]c(C(=O)Nc2cccc3ccccc23)c1C,/,/,/,/,/,110*
O=C(NCc1nc2ccccc2[nH]1)C1=C[C@@H](c2ccc(Br)cc2)C[C@@H](OCCCCO)O1,0,/,101,5,0.85,4
CNC(=O)NNC(=O)c1csc(Cc2c(Cl)sc3ccc(Cl)cc23)n1,-1,-7,/,/,/,47*
Brc1ccc2[nH]c3c(N4CCc5ccccc5C4)ncnc3c2c1,-2,-3,79,-10,0.46,51*
CSc1ncc(C(=O)Nc2cccc(Cl)c2C)c(C)n1,/,/,/,/,/,-4
O=C(Cn1cnc([N+](=O)[O-])n1)N/N=C/c1ccccc1O,3.4*,-3,107,0,1.3,1
COc1ccc(C(=O)Nn2c(SCc3cccc([N+](=O)[O-])c3)nc3ccccc3c2=O)cc1,-1,-37,144*,94,0.86,6
COc1cc(CNC(=O)c2cccc(COc3ccc(Cl)cc3)c2)cc(OC)c1,0,-6,107,139*,1.9,13
COC(=O)[C@@H]1CCCN1C(=O)CCc1nnc(CCC2CCCCC2)o1,0,-10,139*,55,2.6,2
CCN(CCn1cccn1)C(=O)CCc1nnc(CCCc2ccccc2)o1,0,-4,147*,67,4.1*,13
CCCNC(=O)c1ccc2c(=O)c(O)c(-c3ccc(F)cc3)[nH]c2c1,/,14,/,/,/,70*
Cc1ccc2sc(-c3ccc(NC(=O)CCN4C(=O)c5ccccc5C4=O)cc3)nc2c1,1,-27,150*,162*,2.7,11
Cc1cc(C)c[n+](CC(=O)c2c(C)cc(C)c([N+](=O)[O-])c2C)c1,/,/,/,/,/,1
O=C(CNC(=O)c1ccccc1F)OCc1nc2ccccc2s1,1,-21,118,13,1,15
COc1ccc(N/N=C(\C=N\O)C(=O)c2ccc(OC)cc2)cc1,0,-19,101,-88,0.99,48*
COc1cc(-c2nnc(COC(=O)c3nn(CC(C)C)c(=O)c4ccccc34)o2)cc(OC)c1OC,/,/,/,/,/,2
Cc1ccccc1Cn1c(=O)n(C)c(=O)c2sccc21,/,/,/,/,/,1
COc1ccc(C2=NN(c3ccccc3)C(c3ccc(OC)c(OC)c3)C2)cc1 (stereo unspecified),/,/,/,/,/,3
CCOC(=O)c1oc2nc(CC(C)C)c3c(c2c1N)CCC3,0,-12,104,-5,1,-1
SMILES,PERK inh,Mdm2 ligase inh,STAT1 act,APP 5'UTR act,NF-kB neuron act,AHR activator
CC(=O)[C@H]1[C@H](c2cccc(Cl)c2)C(C#N)(C#N)[C@@H]2c3ccccc3C=CN21,1,-10,88,15,1.4,101*
O=C(CCC1CC(=O)Nc2ccccc21)NCc1cccnc1 (stereo unspecified),0,/,101,7,1.2,1
COc1ccc(-c2csc(Nc3ccc(S(=O)(=O)Nc4cc(C)on4)cc3)n2)cc1,1,-9,102,-19,1.1,7
Cn1nc([N+](=O)[O-])c(C(C#N)c2nc3ccccc3n2C)c(Cl)c1=O (stereo unspecified),0,-3,104,-14,0.31,74*
Cc1cc2cc(C)c(NCCNC(=O)c3ccccc3F)nc2cc1C,1,/,102,4,/,26
Clc1ccc(CN2C3=NCCCN3c3ccccc32)cc1Cl,-1,-19,91,12,0.9,-2
O=C(Nc1ccc2c(c1)OCO2)c1ccc(NC2CC2)c([N+](=O)[O-])c1,-1,/,96,27,1.3,52*
